Converted amounts (≈) assume the structure as drawn. The source made the active and inactive calls. No cut-off for these calls is given here.
Legend:
Haemophilus influenzae [1] = test: Antimicrobial activity against Haemophilus influenzae VT450-2006 by broth microdilution method; type: functional
How it was run: (§1)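 MICs by broth microdilution following CLSI guidelines, in cation-adjusted Mueller-Hinton broth or Haemophilus test medium broth. Cultures were grown at 37°C without shaking.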

Streptococcus pyogenes [2] = test: Bactericidal activity against Streptococcus pyogenes VT 59 assessed as eradication of pre-formed biofilm at 50 times MIC after 24 hrs; type: functional
How it was run: (§2)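 24-h, 37°C 96-well biofilms were washed three times with 0.15 M phosphate buffer pH 7.2. They were treated 24 h at 37°C with antibiotic at 50 times MIC, alone or with DNase I at 5 μg/ml, in medium. Biomass: 0.1% crystal violet for 30 min at room temperature, water washes, ethanol-acetone (80:20) solubilization, absorbance at 570 nm.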

Staphylococcus aureus [3] = test: Antimicrobial activity against Staphylococcus aureus ATCC 29213 by broth microdilution method; type: functional; how it was run: as §1
Streptococcus pyogenes [4] = test: Bactericidal activity against Streptococcus pyogenes VT 59 assessed as eradication of pre-formed biofilm at 50 times MIC after 24 hrs by serial dilution; type: functional
How it was run: (§3)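 Preformed 24-h biofilms in 96-well plates got antibiotic at 50 times MIC, DNase I at 5 μg/ml, or both, for 24 h at 37°C. Wells were scraped into 1.0 ml of 0.15 M phosphate buffer pH 7.2, serially diluted and plated; result is log10 CFU/well. Mean ± SEM of three independent experiments, counts done in triplicate.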

Staphylococcus aureus [5] = test: Bactericidal activity against Staphylococcus aureus ATCC 29213 assessed as eradication of pre-formed biofilm at 50 times MIC after 24 hrs by serial dilution; type: functional; how it was run: as §3
Haemophilus influenzae [6] = test: Bactericidal activity against Haemophilus influenzae VT450-2006 assessed as eradication of pre-formed biofilm at 50 times MIC after 24 hrs by serial dilution; type: functional; how it was run: as §3
Haemophilus influenzae [7] = test: Bactericidal activity against Haemophilus influenzae VT450-2006 assessed as eradication of pre-formed biofilm at 1 to 10 times MIC after 24 hrs; type: functional, organism-based
How it was run: (§4)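 Biofilms were grown 24 h at 37°C in 96-well plates from a 24-h broth culture (inoculum 7.53 ± 0.22 log10 CFU/ml). […] Read-out was crystal-violet biomass (OD570) and CFU by serial dilution plating.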

Escherichia coli [8] = test: Bactericidal activity against Escherichia coli ATCC 25922 assessed as eradication of pre-formed biofilm at 1 to 10 times MIC after 24 hrs; type: functional, organism-based; how it was run: as §4
Klebsiella pneumoniae [9] = test: Bactericidal activity against Klebsiella pneumoniae VT 1367 assessed as eradication of pre-formed biofilm at 1 to 10 times MIC after 24 hrs; type: functional, organism-based; how it was run: as §4
Acinetobacter baumannii [10] = test: Bactericidal activity against Acinetobacter baumannii VT 126 assessed as eradication of pre-formed biofilm at 1 to 10 times MIC after 24 hrs; type: functional, organism-based; how it was run: as §4
Streptococcus pyogenes [11] = test: Bactericidal activity against Streptococcus pyogenes VT 59 assessed as eradication of pre-formed biofilm at 1 to 10 times MIC after 24 hrs; type: functional, organism-based; how it was run: as §4
Pseudomonas aeruginosa [12] = test: Bactericidal activity against Pseudomonas aeruginosa ATCC 27853 assessed as eradication of pre-formed biofilm at 1 to 10 times MIC after 24 hrs; type: functional, organism-based; how it was run: as §4
Staphylococcus aureus [13] = test: Bactericidal activity against Staphylococcus aureus ATCC 29213 assessed as eradication of pre-formed biofilm at 1 to 10 times MIC after 24 hrs by serial dilution; type: functional, organism-based; how it was run: as §4
Streptococcus pyogenes [14] = test: Antimicrobial activity against Streptococcus pyogenes VT 59 by broth microdilution method; type: functional; how it was run: as §1
Escherichia coli [15] = test: Bactericidal activity against Escherichia coli ATCC 25922 assessed as eradication of pre-formed biofilm at 50 times MIC after 24 hrs; type: functional; how it was run: as §2
Pseudomonas aeruginosa [16] = test: Antimicrobial activity against Pseudomonas aeruginosa ATCC 27853 by broth microdilution method; type: functional; how it was run: as §1
Pseudomonas aeruginosa [17] = test: Bactericidal activity against Pseudomonas aeruginosa ATCC 27853 assessed as eradication of pre-formed biofilm at 50 times MIC after 24 hrs by serial dilution; type: functional; how it was run: as §3
Klebsiella pneumoniae [18] = test: Antimicrobial activity against Klebsiella pneumoniae VT 1367 by broth microdilution method; type: functional; how it was run: as §1
Klebsiella pneumoniae [19] = test: Bactericidal activity against Klebsiella pneumoniae VT 1367 assessed as eradication of pre-formed biofilm at 50 times MIC after 24 hrs; type: functional; how it was run: as §2
Acinetobacter baumannii [20] = test: Bactericidal activity against Acinetobacter baumannii VT 126 assessed as eradication of pre-formed biofilm at 50 times MIC after 24 hrs by serial dilution; type: functional; how it was run: as §3
Acinetobacter baumannii [21] = test: Antimicrobial activity against Acinetobacter baumannii VT 126 by broth microdilution method; type: functional; how it was run: as §1
Escherichia coli [22] = test: Bactericidal activity against Escherichia coli ATCC 25922 assessed as eradication of pre-formed biofilm at 50 times MIC after 24 hrs by serial dilution; type: functional; how it was run: as §3
Klebsiella pneumoniae [23] = test: Bactericidal activity against Klebsiella pneumoniae VT 1367 assessed as eradication of pre-formed biofilm at 50 times MIC after 24 hrs by serial dilution; type: functional; how it was run: as §3
Escherichia coli [24] = test: Antimicrobial activity against Escherichia coli ATCC 25922 by broth microdilution method; type: functional; how it was run: as §1
Staphylococcus aureus [25] = test: Bactericidal activity against Staphylococcus aureus ATCC 29213 assessed as eradication of pre-formed biofilm at 50 times MIC after 24 hrs; type: functional; how it was run: as §2
Acinetobacter baumannii [26] = test: Bactericidal activity against Acinetobacter baumannii VT 126 assessed as eradication of pre-formed biofilm at 50 times MIC after 24 hrs; type: functional; how it was run: as §2
Pseudomonas aeruginosa [27] = test: Bactericidal activity against Pseudomonas aeruginosa ATCC 27853 assessed as eradication of pre-formed biofilm at 50 times MIC after 24 hrs; type: functional; how it was run: as §2
Haemophilus influenzae [28] = test: Bactericidal activity against Haemophilus influenzae VT450-2006 assessed as eradication of pre-formed biofilm at 50 times MIC after 24 hrs; type: functional; how it was run: as §2

Row | SMILES | MIC (Haemophilus influenzae [1]) [µg/mL] | MIC (Staphylococcus aureus [3]) [µg/mL] | log10cfu (Streptococcus pyogenes [4]) | log10cfu (Staphylococcus aureus [5]) | log10cfu (Haemophilus influenzae [6]) | inhibition (Haemophilus influenzae [7]) | inhibition (Escherichia coli [8]) | inhibition (Klebsiella pneumoniae [9]) | inhibition (Acinetobacter baumannii [10]) | inhibition (Streptococcus pyogenes [11]) | inhibition (Pseudomonas aeruginosa [12]) | inhibition (Staphylococcus aureus [13]) | MIC (Streptococcus pyogenes [14]) [µg/mL] | inhibition (INH) (Escherichia coli [15]) [%] | MIC (Pseudomonas aeruginosa [16]) [µg/mL] | log10cfu (Pseudomonas aeruginosa [17]) | MIC (Klebsiella pneumoniae [18]) [µg/mL] | log10cfu (Acinetobacter baumannii [20]) | MIC (Acinetobacter baumannii [21]) [µg/mL] | log10cfu (Escherichia coli [22]) | other results
1 | CC[C@H]1OC(=O)[C@H](C)[C@@H](O[C@H]2C[C@@](C)(OC)[C@@H](O)[C@H](C)O2)[C@H](C)[C@@H](O[C@@H]2O[C@H](C)C[C@H](N(C)C)[C@H]2O)[C@](C)(O)C[C@@H](C)CN(C)[C@H](C)[C@@H](O)[C@]1(C)O [AZITHROMYCIN] | 1 (≈ 1.34 µM) | 0.3 (≈ 0.401 µM) | 8.24 | 9.75 | 8.14 | inactive | inactive | inactive | inactive | inactive | inactive | inactive | 0.25 (≈ 0.334 µM) |  |  |  |  |  |  |  | inhibition (INH) (Streptococcus pyogenes [2]): 20%
2 | C[C@H]1COc2c(N3CCN(C)CC3)c(F)cc3c(=O)c(C(=O)O)cn1c23.C[C@H]1COc2c(N3CCN(C)CC3)c(F)cc3c(=O)c(C(=O)O)cn1c23.O [LEVOFLOXACIN] | 0.07 | 0.3 | 6.39 | 7.39 | 8.25 | inactive | inactive | inactive | inactive | inactive | inactive | inactive | 0.5 | 10 | 0.6 | 8.69 | 0.15 | 8.26 | 8 | 8.46 | inhibition (INH) (Streptococcus pyogenes [2]): 10%; inhibition (INH) (Klebsiella pneumoniae [19]): 10%; log10cfu (Klebsiella pneumoniae [23]): 8.62; MIC (Escherichia coli [24]): 0.035 µg/mL; inhibition (INH) (Staphylococcus aureus [25]): 10%; inhibition (INH) (Acinetobacter baumannii [26]): 10%; inhibition (INH) (Pseudomonas aeruginosa [27]): 10%; inhibition (INH) (Haemophilus influenzae [28]): 10%
3 | CO[C@H]1/C=C/O[C@@]2(C)Oc3c(C)c(O)c4c(O)c(c(/C=N/N5CCN(C)CC5)c(O)c4c3C2=O)NC(=O)/C(C)=C\C=C\[C@H](C)[C@H](O)[C@@H](C)[C@@H](O)[C@@H](C)[C@H](OC(C)=O)[C@@H]1C [RIFAMPIN] | 0.8 (≈ 0.972 µM) | 0.25 (≈ 0.304 µM) | 6.44 | 7.5 | 8.14 | inactive | inactive | inactive | inactive | inactive | inactive | inactive | 0.25 (≈ 0.304 µM) | 10 | 16 (≈ 19.4 µM) | 8.56 | 16 (≈ 19.4 µM) | 8.15 | 8 (≈ 9.72 µM) | 8.58 | inhibition (INH) (Streptococcus pyogenes [2]): 10%; inhibition (INH) (Klebsiella pneumoniae [19]): 10%; log10cfu (Klebsiella pneumoniae [23]): 8.5; MIC (Escherichia coli [24]): 8 µg/mL (≈ 9.72 µM); inhibition (INH) (Staphylococcus aureus [25]): 10%; inhibition (INH) (Acinetobacter baumannii [26]): 10%; inhibition (INH) (Pseudomonas aeruginosa [27]): 10%; inhibition (INH) (Haemophilus influenzae [28]): 10%
4 | CC1(C)S[C@@H]2[C@H](NC(=O)[C@H](N)c3ccccc3)C(=O)N2[C@H]1C(=O)O [AMPICILLIN] | 0.5 (≈ 1.43 µM) | 0.025 (≈ 0.0715 µM) | 8.16 | 9.51 | 8.44 | inactive | inactive | inactive | inactive | inactive | inactive | inactive | 0.25 (≈ 0.715 µM) | 10 | 128 (≈ 366 µM) | 8.62 | 64 (≈ 183 µM) | 8.29 | 50 (≈ 143 µM) | 8.55 | log10cfu (Klebsiella pneumoniae [23]): 8.33; MIC (Escherichia coli [24]): 16 µg/mL (≈ 45.8 µM); inhibition (INH) (Pseudomonas aeruginosa [27]): 10%
5 | CO/N=C(\C(=O)N[C@@H]1C(=O)N2C(C(=O)O)=C(COC(C)=O)CS[C@H]12)c1csc(N)n1 [CEFOTAXIME] | 0.16 (≈ 0.351 µM) | 3.8 (≈ 8.34 µM) | 8.2 | 9.67 | 8.45 | inactive | inactive | inactive | inactive | inactive | inactive | inactive | 0.03 (≈ 0.0659 µM) | 10 | 64 (≈ 141 µM) | 8.68 | 0.06 (≈ 0.132 µM) | 8.32 | 1.5 (≈ 3.29 µM) | 8.66 | log10cfu (Klebsiella pneumoniae [23]): 8.54; MIC (Escherichia coli [24]): 1.5 µg/mL (≈ 3.29 µM); inhibition (INH) (Pseudomonas aeruginosa [27]): 10%

— ChEMBL document CHEMBL1629635, “Effect of DNase and antibiotics on biofilm characteristics” (2009)
